Screening results: PubChem BioAssay, Sanford-Burnham Center for Chemical Genomics
Sampled rows, rich in hits. Any-hit rate of the full collection: about 1.8%.
697 NFkB inh – inhibitors of the PMA/ionomycin-induced NF-kB reporter in 697 B cells | AID 435022 | 0.33% of 330,000 active | inhibition, % at 4 µM | 697 B-cell NF-kB luciferase reporter, 16 h; in the data active means inhibition above about 35%
H9c2 TAG inh – triacylglycerol accumulation inhibition; H9c2 cells, Nile Red lipid (TAG) fluorescence; cells loaded with 200 µM oleic acid; inhibition, % at 12.5 µM; 0.66% of 230,000 active; AID 651582;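 active means pattern-corrected inhibition of lipid staining of at least 50% with the nuclear-stain viability signal not falling by more than 50%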
Jurkat NFkB inh – lowers PMA/ionomycin-induced NF-kB signal in Jurkat cells; 0.53% of 330,000 active; inhibition, % at 4 µM; PMA/ionomycin-induced NF-kB luciferase reporter, luminescence; AID 435003; in the data active means inhibition above about 50%
Gli-Sufu block – Gli-Sufu pathway antagonism | 0.74% of 340,000 active | AID 588413 | inhibition, % at 5 µM | Sufu-KO-LIGHT fibroblasts, Gli luciferase reporter luminescence;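 active means inhibition above about 55%, limit read from the data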
Hep lipid drop – modulators of hepatic lipid droplet formation. AML12 mouse hepatocytes, oleate lipid droplets, BODIPY imaging. inhibition, % at 6.5 µM. 0.4% of 240,000 active. AID 1656;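 active means lipid droplet intensity inhibited by at least 50%, with more than 500 cells counted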
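Technique: fluorescence imaging, 20x objective, two fields per well / Assay system: AML12 hepatocytes (mouse) / Measure: % inhibition of lipid droplet signal / Doses: 6.5 µM single-point dosing / Incubation: overnight exposure / Reagent: 100 µM oleic acid challenge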
hiPSC survival – hiPSC single-cell survival enhancement; ATPlite luminescence; 100% = ROCK inhibitor wells, 0% = DMSO; survival enhancement, % at 20 µM; 0.044% of 360,000 active; in the data active means survival enhancement above about 18%;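 further: cells exposed to compounds for 16 hours before the ATP read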
Gli antag conf – Gli-SUFU antagonism confirmation, single concentration | inhibition, % at 5 µM | 40% of 2,500 active | shares compounds with Gli-Sufu block | Sufu-KO-LIGHT cells, Gli luciferase reporter, luminescence;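 active means mean inhibition at 5 µM reaching about 45%, limit read from the data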
Gli cytotox – cytotoxic in Gli-SUFU antagonist counter-screen; AID 651994; 32% of 2,500 active; Sufu-KO-LIGHT cells cytotoxicity, ATP luminescence; cytotoxicity, % at 5 µM; shares compounds with Gli-Sufu block;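 active means mean cytotoxicity at 5 µM above about 25%, limit read from the data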;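 further: cells exposed to compound overnight for roughly 16 to 18 hours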
Wnt3a cs – counter-screen for Gli-SUFU antagonists: Wnt3a reporter inhibition; shares compounds with Gli-Sufu block; 20% of 2,500 active; inhibition, % at 6.25 µM; Wnt-LIGHT cells, Wnt3a-driven luciferase reporter, luminescence;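 active means mean inhibition above about 25%, limit read from the data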
A number is an active result.

What do the screens show for `C[C@H](CO)N1C[C@H](C)[C@@H](CN(C)S(=O)(=O)c2ccc(Cl)cc2)Oc2ccc(NS(=O)(=O)c3ccccc3)cc2CC1=O`?
697 NFkB inh: inactive; H9c2 TAG inh: inactive; Jurkat NFkB inh: inactive; Gli-Sufu block: 58.1; hiPSC survival: inactive; Gli antag conf: inactive; Gli cytotox: inactive; Wnt3a cs: inactive

What do the screens show for `N=C1c2ccccc2CN1c1ccc(N2CCOCC2)c(S(=O)(=O)Nc2ccc(Cl)cc2)c1`?
697 NFkB inh: inactive; Jurkat NFkB inh: inactive; Hep lipid drop: inactive

What do the screens show for `COc1ccc(/C=C(\NC(=O)c2cccs2)C(=O)Nc2ccc(C)cc2)cc1OC`?
697 NFkB inh: inactive; Jurkat NFkB inh: inactive; Gli-Sufu block: inactive; Hep lipid drop: inactive; hiPSC survival: inactive

How did CC1(C)C(=O)Nc2ccccc2N1C(=O)COC(=O)c1cccnc1 do in these assays?
697 NFkB inh: inactive; H9c2 TAG inh: inactive; Jurkat NFkB inh: inactive; Gli-Sufu block: inactive; hiPSC survival: inactive

Results for Cc1ccc(NS(=O)(=O)c2cc([N+](=O)[O-])ccc2NNC(=S)Nc2cc(C)ccc2C)c(C)c1 ?
697 NFkB inh: inactive; Jurkat NFkB inh: inactive; Gli-Sufu block: 62.3; Hep lipid drop: inactive; hiPSC survival: inactive; Gli antag conf: 50.8; Gli cytotox: inactive; Wnt3a cs: 61.8

What do the screens show for `CCOC(=O)C1(CCOc2ccccc2)CCN(Cc2cccc(-n3cccn3)c2)CC1`?
697 NFkB inh: inactive; H9c2 TAG inh: inactive; Jurkat NFkB inh: inactive; Gli-Sufu block: inactive; Hep lipid drop: inactive; hiPSC survival: inactive; Gli antag conf: inactive; Gli cytotox: inactive; Wnt3a cs: inactive

How did NCC(=O)Nc1ccc(Cl)cc1C(=O)c1ccc[nH]1 do in these assays?
697 NFkB inh: inactive; Jurkat NFkB inh: inactive; Gli-Sufu block: inactive; Hep lipid drop: inactive; hiPSC survival: inactive; Gli antag conf: inactive; Gli cytotox: inactive; Wnt3a cs: inactive

What do the screens show for `COCCn1c(SCC(=O)Nc2cc(C)on2)nc2ccccc2c1=O`?
697 NFkB inh: inactive; H9c2 TAG inh: inactive; Jurkat NFkB inh: inactive; Gli-Sufu block: inactive; hiPSC survival: inactive

What do the screens show for `O=C(c1cc2nc(-c3ccc(F)cc3)cc(C(F)(F)F)n2n1)N1CCCCC1c1cccnc1` (stereo not drawn)?
697 NFkB inh: inactive; H9c2 TAG inh: inactive; Jurkat NFkB inh: inactive; Gli-Sufu block: 67; Hep lipid drop: inactive; hiPSC survival: inactive; Gli antag conf: 64; Gli cytotox: 32; Wnt3a cs: inactive

Results for Cc1cccc(NS(=O)(=O)c2ccc(C)c(NS(=O)(=O)c3cccs3)c2)c1 ?
697 NFkB inh: inactive; H9c2 TAG inh: inactive; Jurkat NFkB inh: inactive; Gli-Sufu block: 96; hiPSC survival: inactive; Gli antag conf: inactive; Gli cytotox: inactive; Wnt3a cs: inactive

What do the screens show for `Oc1[nH]c2ccccc2c1N=Nc1ccccn1`?
H9c2 TAG inh: inactive; Gli-Sufu block: inactive; hiPSC survival: inactive

Results for O=C(Cc1ccc2c(c1)OCCO2)N1CCN(c2ccccc2)CC1 ?
697 NFkB inh: inactive; H9c2 TAG inh: inactive; Jurkat NFkB inh: inactive; Gli-Sufu block: inactive; Hep lipid drop: inactive; hiPSC survival: inactive

How did Cc1cc(C)c(S(=O)(=O)N2CCN(C(=O)C3CCCO3)CC2)c(C)c1 (stereo not drawn) do in these assays?
697 NFkB inh: inactive; H9c2 TAG inh: inactive; Jurkat NFkB inh: inactive; Gli-Sufu block: 57.8; hiPSC survival: inactive; Gli antag conf: inactive; Gli cytotox: inactive; Wnt3a cs: inactive

How did Cn1c(CSCc2ccc(F)cc2)nnc1SCC(=O)Nc1nccs1 do in these assays?
697 NFkB inh: inactive; H9c2 TAG inh: inactive; Jurkat NFkB inh: inactive; Gli-Sufu block: 60.5; Hep lipid drop: inactive; hiPSC survival: inactive; Gli antag conf: inactive; Gli cytotox: inactive; Wnt3a cs: inactive

How did Cc1ccc(NC(=O)c2csc(-c3ccccc3)c2C)cc1 do in these assays?
Gli-Sufu block: inactive; hiPSC survival: inactive

What do the screens show for `O=C(CC1C(=O)NCCN1Cc1cccc(F)c1F)NCCCC1CCCC1` (stereo not drawn)?
697 NFkB inh: inactive; Jurkat NFkB inh: inactive; Gli-Sufu block: inactive; Hep lipid drop: inactive; hiPSC survival: inactive

What do the screens show for `Cc1ccc(OCCCN(C)C)c(Br)c1`?
697 NFkB inh: inactive; Jurkat NFkB inh: inactive; Gli-Sufu block: inactive; hiPSC survival: inactive

What do the screens show for `Cc1[nH]n(-c2ccccc2)c(=S)c1C=NCCCN=Cc1c(C)[nH]n(-c2ccccc2)c1=S`?
697 NFkB inh: inactive; H9c2 TAG inh: inactive; Jurkat NFkB inh: inactive; Gli-Sufu block: 71; Hep lipid drop: inactive; hiPSC survival: inactive; Gli antag conf: inactive; Gli cytotox: 32; Wnt3a cs: inactive

How did COc1ccc(-n2nnnc2SCC(=O)Nc2nnc(C)s2)cc1 do in these assays?
697 NFkB inh: inactive; H9c2 TAG inh: inactive; Jurkat NFkB inh: inactive; Gli-Sufu block: 58.5; Hep lipid drop: inactive; hiPSC survival: inactive; Gli antag conf: inactive; Gli cytotox: inactive; Wnt3a cs: inactive

What do the screens show for `Cc1onc(-c2c(Cl)cccc2Cl)c1C(=O)Nc1ccc2c(c1)OCCO2`?
697 NFkB inh: inactive; H9c2 TAG inh: inactive; Jurkat NFkB inh: inactive; Gli-Sufu block: inactive; hiPSC survival: inactive

Results for CCOC(=O)c1c(NC=O)sc2c1CCC2 ?
697 NFkB inh: inactive; Jurkat NFkB inh: inactive; Gli-Sufu block: 69.7; Hep lipid drop: inactive; hiPSC survival: inactive; Gli antag conf: inactive; Gli cytotox: inactive; Wnt3a cs: inactive

How did Cc1ccc(-n2nnc3c(SCC(=O)NCc4ccco4)ncnc32)cc1 do in these assays?
697 NFkB inh: inactive; H9c2 TAG inh: inactive; Jurkat NFkB inh: inactive; Gli-Sufu block: inactive; Hep lipid drop: inactive; hiPSC survival: inactive

How did COc1ccc(Nc2nc(N3CCCCC3)c3ccccc3n2)cc1 do in these assays?
697 NFkB inh: inactive; H9c2 TAG inh: inactive; Jurkat NFkB inh: inactive; Gli-Sufu block: 58; hiPSC survival: inactive; Gli antag conf: 49; Gli cytotox: 39; Wnt3a cs: inactive

Results for COc1ccc(N(CC(=O)NC2CCCCCC2)S(=O)(=O)c2c(C)nn(C)c2C)cc1 ?
697 NFkB inh: inactive; Jurkat NFkB inh: inactive; Gli-Sufu block: inactive; hiPSC survival: inactive; Gli antag conf: inactive; Gli cytotox: inactive; Wnt3a cs: inactive

What do the screens show for `COC(=O)c1ccc(CNC(=O)COC(=O)/C=C/c2cc(OC)c(OC)c(OC)c2)cc1`?
697 NFkB inh: inactive; H9c2 TAG inh: inactive; Jurkat NFkB inh: inactive; Gli-Sufu block: inactive; hiPSC survival: inactive
